Measurements: ChEMBL document CHEMBL1255424, “Antistaphylococcal activity of ACHN-490 tested alone and in combination with other agents by time-kill assay” (2010)
In brackets after ≈: the same amount, converted by molar mass.

Tests used:
Type in all cases: functional
Staphylococcus aureus [1] = test: Antibacterial activity against vancomycin-intermediate Staphylococcus aureus isolate 1017 after 24 hrs by modified broth macrodilution method; details: isolate 1017, 24 h
Summary of the method: (§1)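 MIC read after 24 h incubation by modified broth macrodilution, validated per CLSI recommendations, against recent clinical MRSA isolates (hospital- and community-acquired, hVISA, VISA, VRSA). Daptomycin tests ran in Mueller-Hinton broth with added calcium.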

Staphylococcus aureus [2] = test: Antibacterial activity against methicillin-resistant Staphylococcus aureus isolate 2003 after 24 hrs by modified broth macrodilution method; details: isolate 2003, 24 h; summary of the method: as §1
Staphylococcus aureus [3] = test: Antibacterial activity against vancomycin-intermediate Staphylococcus aureus isolate 555 after 24 hrs by modified broth macrodilution method; details: isolate 555, 24 h; summary of the method: as §1
Staphylococcus aureus [4] = test: Antibacterial activity against vancomycin-hetero-intermediate Staphylococcus aureus isolate 873 after 24 hrs by modified broth macrodilution method; details: isolate 873, 24 h; summary of the method: as §1
Staphylococcus aureus [5] = test: Antibacterial activity against vancomycin-intermediate Staphylococcus aureus isolate 1007 after 24 hrs by modified broth macrodilution method; details: isolate 1007, 24 h; summary of the method: as §1
Staphylococcus aureus [6] = test: Antibacterial activity against vancomycin-intermediate Staphylococcus aureus isolate 1009 after 24 hrs by modified broth macrodilution method; details: isolate 1009, 24 h; summary of the method: as §1
Staphylococcus aureus [7] = test: Antibacterial activity against community-acquired methicillin-resistant panton-valentine leukocidin-negative Staphylococcus aureus isolate 1470 after 24 hrs by modified broth macrodilution method; details: isolate 1470, 24 h; summary of the method: as §1
Staphylococcus aureus [8] = test: Antibacterial activity against vancomycin-intermediate Staphylococcus aureus isolate 1014 after 24 hrs by modified broth macrodilution method; details: isolate 1014, 24 h; summary of the method: as §1
Staphylococcus aureus [9] = test: Antibacterial activity against community-acquired methicillin-resistant panton-valentine leukocidin-positive Staphylococcus aureus isolate 813 after 24 hrs by modified broth macrodilution method; details: isolate 813, 24 h; summary of the method: as §1
Staphylococcus aureus [10] = test: Antibacterial activity against hospital-acquired methicillin-resistant Staphylococcus aureus isolate 1776 after 24 hrs by modified broth macrodilution method; details: isolate 1776, 24 h; summary of the method: as §1
Staphylococcus aureus [11] = test: Antibacterial activity against vancomycin-intermediate Staphylococcus aureus isolate 1287 after 24 hrs by modified broth macrodilution method; details: isolate 1287, 24 h; summary of the method: as §1
Staphylococcus aureus [12] = test: Antibacterial activity against community-acquired methicillin-resistant panton-valentine leukocidin-positive Staphylococcus aureus isolate 1469 after 24 hrs by modified broth macrodilution method; details: isolate 1469, 24 h; summary of the method: as §1
Staphylococcus aureus [13] = test: Antibacterial activity against community-acquired methicillin-resistant panton-valentine leukocidin-positive Staphylococcus aureus isolate 1468 after 24 hrs by modified broth macrodilution method; details: isolate 1468, 24 h; summary of the method: as §1
Staphylococcus aureus [14] = test: Antibacterial activity against community-acquired methicillin-resistant panton-valentine leukocidin-positive Staphylococcus aureus isolate 1471 after 24 hrs by modified broth macrodilution method; details: isolate 1471, 24 h; summary of the method: as §1
Staphylococcus aureus [15] = test: Antibacterial activity against community-acquired methicillin-resistant panton-valentine leukocidin-positive Staphylococcus aureus isolate 1472 after 24 hrs by modified broth macrodilution method; details: isolate 1472, 24 h; summary of the method: as §1
Staphylococcus aureus [16] = test: Antibacterial activity against community-acquired methicillin-resistant panton-valentine leukocidin-positive Staphylococcus aureus isolate 693 after 24 hrs by modified broth macrodilution method; details: isolate 693, 24 h; summary of the method: as §1
Staphylococcus aureus [17] = test: Antibacterial activity against hospital-acquired methicillin-resistant Staphylococcus aureus isolate 1808 after 24 hrs by modified broth macrodilution method; details: isolate 1808, 24 h; summary of the method: as §1
Staphylococcus aureus [18] = test: Antibacterial activity against vancomycin-resistant Staphylococcus aureus isolate 1264 after 24 hrs by modified broth macrodilution method; details: isolate 1264, 24 h; summary of the method: as §1
Staphylococcus aureus [19] = test: Antibacterial activity against vancomycin-resistant Staphylococcus aureus isolate 1263 after 24 hrs by modified broth macrodilution method; details: isolate 1263, 24 h; summary of the method: as §1
Staphylococcus aureus [20] = test: Antibacterial activity against vancomycin-hetero-intermediate Staphylococcus aureus after 24 hrs by modified broth macrodilution method; summary of the method: as §1
Staphylococcus aureus [21] = test: Antibacterial activity against vancomycin-intermediate Staphylococcus aureus isolate 1003 after 24 hrs by modified broth macrodilution method; details: isolate 1003, 24 h; summary of the method: as §1
Staphylococcus aureus [22] = test: Antibacterial activity against vancomycin-intermediate Staphylococcus aureus isolate 1011 after 24 hrs by modified broth macrodilution method; details: isolate 1011, 24 h; summary of the method: as §1
Staphylococcus aureus [23] = test: Antibacterial activity against vancomycin-intermediate Staphylococcus aureus isolate 1008 after 24 hrs by modified broth macrodilution method; details: isolate 1008, 24 h; summary of the method: as §1
Staphylococcus aureus [24] = test: Antibacterial activity against vancomycin-resistant Staphylococcus aureus after 24 hrs by modified broth macrodilution method; summary of the method: as §1
Staphylococcus aureus [25] = test: Antibacterial activity against vancomycin-intermediate Staphylococcus aureus isolate 1015 after 24 hrs by modified broth macrodilution method; details: isolate 1015, 24 h; summary of the method: as §1
Staphylococcus aureus [26] = test: Antibacterial activity against vancomycin-susceptible Staphylococcus aureus after 24 hrs by modified broth macrodilution method
Summary of the method: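 MICs determined in recent clinical MRSA isolates by a modified broth macrodilution method per CLSI recommendations, with 24 h incubation. Daptomycin tests used Mueller-Hinton broth supplemented with calcium. Value is the lowest inhibitory drug concentration.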

Staphylococcus aureus [27] = test: Antibacterial activity against community-acquired methicillin-resistant panton-valentine leukocidin-positive Staphylococcus aureus isolate 950 after 24 hrs by modified broth macrodilution method; details: isolate 950, 24 h; summary of the method: as §1
Staphylococcus aureus [28] = test: Antibacterial activity against vancomycin-intermediate Staphylococcus aureus isolate 1984 after 24 hrs by modified broth macrodilution method; details: isolate 1984, 24 h; summary of the method: as §1
Staphylococcus aureus [29] = test: Antibacterial activity against vancomycin-intermediate Staphylococcus aureus after 24 hrs by modified broth macrodilution method; summary of the method: as §1
Staphylococcus aureus [30] = test: Antibacterial activity against vancomycin-hetero-intermediate Staphylococcus aureus isolate 618 after 24 hrs by modified broth macrodilution method; details: isolate 618, 24 h; summary of the method: as §1
Staphylococcus aureus [31] = test: Antibacterial activity against vancomycin-intermediate Staphylococcus aureus isolate 1016 after 24 hrs by modified broth macrodilution method; details: isolate 1016, 24 h; summary of the method: as §1
Staphylococcus aureus [32] = test: Antibacterial activity against vancomycin-intermediate Staphylococcus aureus isolate 1010 after 24 hrs by modified broth macrodilution method; details: isolate 1010, 24 h; summary of the method: as §1
Staphylococcus aureus [33] = test: Antibacterial activity against community-acquired methicillin-resistant panton-valentine leukocidin-positive Staphylococcus aureus isolate 593 after 24 hrs by modified broth macrodilution method; details: isolate 593, 24 h; summary of the method: as §1
Staphylococcus aureus [34] = test: Antibacterial activity against hospital-acquired methicillin-resistant Staphylococcus aureus isolate 1867 after 24 hrs by modified broth macrodilution method; details: isolate 1867, 24 h; summary of the method: as §1
Staphylococcus aureus [35] = test: Antibacterial activity against vancomycin-intermediate Staphylococcus aureus isolate 511 after 24 hrs by modified broth macrodilution method; details: isolate 511, 24 h; summary of the method: as §1
Staphylococcus aureus [36] = test: Antibacterial activity against hospital-acquired methicillin-resistant Staphylococcus aureus isolate 1851 after 24 hrs by modified broth macrodilution method; details: isolate 1851, 24 h; summary of the method: as §1
Staphylococcus aureus [37] = test: Antibacterial activity against vancomycin-intermediate Staphylococcus aureus isolate 1004 after 24 hrs by modified broth macrodilution method; details: isolate 1004, 24 h; summary of the method: as §1
Staphylococcus aureus [38] = test: Antibacterial activity against vancomycin-intermediate Staphylococcus aureus isolate 1012 after 24 hrs by modified broth macrodilution method; details: isolate 1012, 24 h; summary of the method: as §1
Staphylococcus aureus [39] = test: Antibacterial activity against vancomycin-resistant Staphylococcus aureus isolate 509 after 24 hrs by modified broth macrodilution method; details: isolate 509, 24 h; summary of the method: as §1
Staphylococcus aureus [40] = test: Antibacterial activity against hospital-acquired methicillin-resistant Staphylococcus aureus isolate 1766 after 24 hrs by modified broth macrodilution method; details: isolate 1766, 24 h; summary of the method: as §1
Staphylococcus aureus [41] = test: Antibacterial activity against vancomycin-intermediate Staphylococcus aureus isolate 1005 after 24 hrs by modified broth macrodilution method; details: isolate 1005, 24 h; summary of the method: as §1
Staphylococcus aureus [42] = test: Antibacterial activity against vancomycin-resistant Staphylococcus aureus isolate 510 after 24 hrs by modified broth macrodilution method; details: isolate 510, 24 h; summary of the method: as §1
Staphylococcus aureus [43] = test: Antibacterial activity against hospital-acquired methicillin-resistant Staphylococcus aureus isolate 1838 after 24 hrs by modified broth macrodilution method; details: isolate 1838, 24 h; summary of the method: as §1
Staphylococcus aureus [44] = test: Antibacterial activity against vancomycin-resistant Staphylococcus aureus isolate 557 after 24 hrs by modified broth macrodilution method; details: isolate 557, 24 h; summary of the method: as §1
Staphylococcus aureus [45] = test: Antibacterial activity against vancomycin-intermediate Staphylococcus aureus isolate 1013 after 24 hrs by modified broth macrodilution method; details: isolate 1013, 24 h; summary of the method: as §1
Staphylococcus aureus [46] = test: Antibacterial activity against hospital-acquired methicillin-resistant Staphylococcus aureus isolate 1751 after 24 hrs by modified broth macrodilution method; details: isolate 1751, 24 h; summary of the method: as §1
Staphylococcus aureus [47] = test: Antibacterial activity against hospital-acquired methicillin-resistant Staphylococcus aureus isolate 1743 after 24 hrs by modified broth macrodilution method; details: isolate 1743, 24 h; summary of the method: as §1
Staphylococcus aureus [48] = test: Antibacterial activity against vancomycin-intermediate Staphylococcus aureus isolate 1006 after 24 hrs by modified broth macrodilution method; details: isolate 1006, 24 h; summary of the method: as §1
Staphylococcus aureus [49] = test: Antibacterial activity against hospital-acquired methicillin-resistant Staphylococcus aureus isolate 1806 after 24 hrs by modified broth macrodilution method; details: isolate 1806, 24 h; summary of the method: as §1
Staphylococcus aureus [50] = test: Antibacterial activity against vancomycin-intermediate Staphylococcus aureus isolate 770 after 24 hrs by modified broth macrodilution method; details: isolate 770, 24 h; summary of the method: as §1
Staphylococcus aureus [51] = test: Antibacterial activity against community-acquired methicillin-resistant panton-valentine leukocidin-positive Staphylococcus aureus isolate 815 after 24 hrs by modified broth macrodilution method; details: isolate 815, 24 h; summary of the method: as §1

CN[C@@H]1[C@@H](O)[C@@](C)(O[C@@H]2[C@@H](O)[C@H](O[C@H]3OC(CNCCO)=CC[C@H]3N)[C@@H](N)C[C@H]2NC(=O)[C@H](O)CCN)OC[C@]1(C)O
MIC (Staphylococcus aureus [1]): 2 µg/mL (≈ 3.3 µM)
MIC (Staphylococcus aureus [2]): 8 µg/mL (≈ 13.2 µM)
MIC (Staphylococcus aureus [3]): 4 µg/mL (≈ 6.59 µM)
MIC (Staphylococcus aureus [4]): 1 µg/mL (≈ 1.65 µM)
MIC (Staphylococcus aureus [5]): 1 µg/mL (≈ 1.65 µM)
MIC (Staphylococcus aureus [6]): 2 µg/mL (≈ 3.3 µM)
MIC (Staphylococcus aureus [7]): 2 µg/mL (≈ 3.3 µM)
MIC (Staphylococcus aureus [8]): 2 µg/mL (≈ 3.3 µM)
MIC (Staphylococcus aureus [9]): 4 µg/mL (≈ 6.59 µM)
MIC (Staphylococcus aureus [10]): 4 µg/mL (≈ 6.59 µM)
MIC (Staphylococcus aureus [11]): 4 µg/mL (≈ 6.59 µM)
MIC (Staphylococcus aureus [12]): 4 µg/mL (≈ 6.59 µM)
MIC (Staphylococcus aureus [13]): 4 µg/mL (≈ 6.59 µM)
MIC (Staphylococcus aureus [14]): 4 µg/mL (≈ 6.59 µM)
MIC (Staphylococcus aureus [15]): 2 µg/mL (≈ 3.3 µM)
MIC (Staphylococcus aureus [16]): 2 µg/mL (≈ 3.3 µM)
MIC (Staphylococcus aureus [17]): 2 µg/mL (≈ 3.3 µM)
MIC (Staphylococcus aureus [18]): 1 µg/mL (≈ 1.65 µM)
MIC (Staphylococcus aureus [19]): 2 µg/mL (≈ 3.3 µM)
MIC (Staphylococcus aureus [20]): 1 µg/mL (≈ 1.65 µM)
MIC (Staphylococcus aureus [21]): 1 µg/mL (≈ 1.65 µM)
MIC (Staphylococcus aureus [22]): 2 µg/mL (≈ 3.3 µM)
MIC (Staphylococcus aureus [23]): 2 µg/mL (≈ 3.3 µM)
MIC (Staphylococcus aureus [24]): 0.5 µg/mL (≈ 0.824 µM)
MIC (Staphylococcus aureus [25]): 4 µg/mL (≈ 6.59 µM)
MIC (Staphylococcus aureus [26]): 2 µg/mL (≈ 3.3 µM)
MIC (Staphylococcus aureus [27]): 4 µg/mL (≈ 6.59 µM)
MIC (Staphylococcus aureus [28]): 4 µg/mL (≈ 6.59 µM)
MIC (Staphylococcus aureus [29]): 1 µg/mL (≈ 1.65 µM)
MIC (Staphylococcus aureus [30]): 1 µg/mL (≈ 1.65 µM)
MIC (Staphylococcus aureus [31]): 2 µg/mL (≈ 3.3 µM)
MIC (Staphylococcus aureus [32]): 1 µg/mL (≈ 1.65 µM)
MIC (Staphylococcus aureus [33]): 4 µg/mL (≈ 6.59 µM)
MIC (Staphylococcus aureus [34]): 4 µg/mL (≈ 6.59 µM)
MIC (Staphylococcus aureus [35]): 2 µg/mL (≈ 3.3 µM)
MIC (Staphylococcus aureus [36]): 4 µg/mL (≈ 6.59 µM)
MIC (Staphylococcus aureus [37]): 4 µg/mL (≈ 6.59 µM)
MIC (Staphylococcus aureus [38]): 2 µg/mL (≈ 3.3 µM)
MIC (Staphylococcus aureus [39]): 1 µg/mL (≈ 1.65 µM)
MIC (Staphylococcus aureus [40]): 2 µg/mL (≈ 3.3 µM)
MIC (Staphylococcus aureus [41]): 2 µg/mL (≈ 3.3 µM)
MIC (Staphylococcus aureus [42]): 1 µg/mL (≈ 1.65 µM)
MIC (Staphylococcus aureus [43]): 2 µg/mL (≈ 3.3 µM)
MIC (Staphylococcus aureus [44]): 0.5 µg/mL (≈ 0.824 µM)
MIC (Staphylococcus aureus [45]): 2 µg/mL (≈ 3.3 µM)
MIC (Staphylococcus aureus [46]): 2 µg/mL (≈ 3.3 µM)
MIC (Staphylococcus aureus [47]): 2 µg/mL (≈ 3.3 µM)
MIC (Staphylococcus aureus [48]): 4 µg/mL (≈ 6.59 µM)
MIC (Staphylococcus aureus [49]): 2 µg/mL (≈ 3.3 µM)
MIC (Staphylococcus aureus [50]): 2 µg/mL (≈ 3.3 µM)
MIC (Staphylococcus aureus [51]): 4 µg/mL (≈ 6.59 µM)
